Data reported in ChEMBL document CHEMBL4725347, “Discovery of a Monoiodo Aza-BODIPY Near-Infrared Photosensitizer: in vitro and in vivo Evaluation for Photodynamic Therapy” (J Med Chem, 2020).

Experiments:
[1] = Photostability of the compound in acetonitrile assessed as compound degradation irradiated with 90 mW/cm2 light; type: physicochemical
MCF7 = experiment: Phototoxicity against human MCF7 cells assessed as reduction in cell viability preincubated for 3 hrs followed by 54 J/cm2 light irradiation and measured after 24 hrs by MTT assay; type: functional, cell-based; settings: MCF7, light or radiation study
How it was run: (§1)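 PS formulated in PBS containing Cremophor EL/1,2-propanediol (10:3, v:v) after THF removal, filtered, with concentration confirmed by UV-Vis. Cells were grown in DMEM with 10% FBS and seeded at 3×10^3 per well overnight. They were incubated with PS for 3 h, irradiated at λ > 590 nm, kept 24 h at 37 °C, then given MTT (0.5 mg/mL, 4 h) with DMSO solubilization and A490 read-out.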

[2] = Induction of singlet oxygen generation in N,N-dimethylformamide assessed as relative rate of DPBF degradation to MB at 1 uM irradiated with 90 mW/cm2 halogen light; type: functional
How it was run: (§2)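 Singlet oxygen generation measured with 1,3-diphenylisobenzofuran (DPBF) as scavenger. The decrease in DPBF absorbance at 411 nm was monitored over time during light irradiation, and the photodegradation rate was calculated.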

[3] = Dark toxicity in human SW480 cells assessed as reduction in cell viability after 3 hrs by MTT assay; type: cell-based
[4] = Dark toxicity in human HeLa cells assessed as reduction in cell viability after 3 hrs by MTT assay; type: cell-based
How it was run: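 Compound was formulated with Cremophor EL/1,2-propanediol in PBS, filtered, and its concentration confirmed by UV-Vis. HeLa cells in DMEM with 10% FBS at 37 °C, 5% CO2 were seeded at 3×10^3 cells/well and adhered overnight. Cells were exposed to graded concentrations for 3 h without light, incubated 24 h, then MTT 0.5 mg/mL for 4 h; formazan dissolved in DMSO, A490 read.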

[5] = Absorption property of the compound in chloroform assessed as hypsochromic shift by measuring maximum absorption wavelength by UV-visible spectrophotometric method; type: physicochemical
How it was run: (§3)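 Electronic absorption spectra recorded by UV-visible spectrophotometry at room temperature. Solvents were chloroform, isopropanol, acetonitrile, DMF, and PBS buffer containing 1% Cremophor EL/1,2-propanediol (10:3, v:v). Chloroform data were referenced to the non-halogenated parent dye.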

[6] = Photostability of the compound in N,N-dimethylformamide assessed as compound degradation irradiated with 90 mW/cm2 light; type: physicochemical
[7] = Emission property of the compound in chloroform assessed as maximum emission wavelength by fluorescence spectrophotometric method; type: physicochemical
How it was run: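 Fluorescence spectrum recorded in chloroform by fluorescence spectrophotometer at room temperature.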

[8] = Photostability of the compound in isopropanol assessed as compound degradation irradiated with 90 mW/cm2 light; type: physicochemical
[9] = Stability of the compound in acetonitrile assessed as compound degradation under dark condition; type: physicochemical
HeLa = experiment: Phototoxicity against human HeLa cells assessed as reduction in cell viability preincubated for 3 hrs followed by 54 J/cm2 light irradiation and measured after 24 hrs by MTT assay; type: functional, cell-based; settings: light or radiation study; how it was run: as §1
SW480 = experiment: Phototoxicity against human SW480 cells assessed as reduction in cell viability preincubated for 3 hrs followed by 54 J/cm2 light irradiation and measured after 24 hrs by MTT assay; type: functional, cell-based; settings: SW480, light or radiation study; how it was run: as §1
[10] = Induction of singlet oxygen generation in isopropanol assessed as relative rate of DPBF degradation to MB at 1 uM irradiated with 90 mW/cm2 halogen light; type: functional; how it was run: as §2
[11] = Stability of the compound in PBS containing 1% Cremophor EL/1,2-propanediol (10:3, v:v) system assessed as compound degradation under dark condition; type: physicochemical; settings: buffer
[12] = Absorption property of the compound in chloroform assessed as absorption coefficient by UV-visible spectrophotometric method; type: physicochemical; how it was run: as §3
[13] = Photostability of the compound in PBS containing 1% Cremophor EL/1,2-propanediol (10:3, v:v) system assessed as compound degradation irradiated with 90 mW/cm2 light; type: physicochemical; settings: buffer
[14] = Dark toxicity in human MCF7 cells assessed as reduction in cell viability after 3 hrs by MTT assay; type: cell-based
[15] = Induction of singlet oxygen generation in PBS containing 1% Cremophor EL/1,2-propanediol (10:3, v:v) system assessed as relative rate of DPBF degradation to MB at 1 uM irradiated with 90 mW/cm2 halogen light; type: functional; how it was run: as §2
[16] = Absorption property of the compound in PBS containing 1% Cremophor EL/1,2-propanediol (10:3, v:v) system assessed as absorption coefficient by UV-visible spectrophotometric method; type: physicochemical; settings: buffer; how it was run: as §3
[17] = Absorption property of the compound in isopropanol assessed as absorption coefficient by UV-visible spectrophotometric method; type: physicochemical; how it was run: as §3
[18] = Absorption property of the compound in N,N-dimethylformamide assessed as absorption coefficient by UV-visible spectrophotometric method; type: physicochemical; how it was run: as §3
[19] = Absorption property of the compound in acetonitrile assessed as absorption coefficient by UV-visible spectrophotometric method; type: physicochemical; how it was run: as §3

| SMILES | IC50 (MCF7) [µM] | fold change (FC) [2] | IC50 at 3 h [3] [µM] | IC50 at 3 h [4] [µM] | Activity [5] [nm] | Activity [7] [nm] | IC50 (HeLa) [µM] | IC50 (SW480) [µM] | Activity [12] [M⁻¹ cm⁻¹] | IC50 at 3 h [14] [µM] | other results |
| --- | --- | --- | --- | --- | --- | --- | --- | --- | --- | --- | --- |
| COc1ccc(C2=[N+]3C(=Nc4c(-c5ccccc5)cc(-c5ccc(OC)cc5)n4[B-]3(F)F)C(c3ccccc3)=C2)cc1 | 9.4 | 0.04 | > 50 | > 50 | 688 | 725 | 11.6 | 12.1 | 99000 | > 50 | Stabilty [1]: Stable; Stabilty [6]: Unstable; Stabilty [8]: Stable; Stabilty [9]: Unstable; fold change (FC) [10]: 0.28; Stabilty [11]: Unstable; Stabilty [13]: Stable; fold change (FC) [15]: 0.3 |
| COc1ccc2c(c1)CCc1c(-c3ccccc3)c3n(c1-2)[B-](F)(F)[N+]1=C(c2ccc(C)cc2)C(Br)=C(c2ccccc2)C1=N3 | 8.1 | 0.14 | > 50 | > 50 | 682 | 709 | 1.2 | 15.6 | 104400 | > 50 |  |
| COc1ccc(C2=[N+]3C(=Nc4c(-c5ccccc5)c(Br)c(-c5ccc(OC)cc5)n4[B-]3(F)F)C(c3ccccc3)=C2I)cc1 | 0.42 | 0.65 | > 50 | > 50 | 679 | 720 | 0.31 | 0.53 | 76000 | > 50 | Stabilty [1]: Stable; Activity [16]: 34000 M⁻¹ cm⁻¹; Activity [17]: 59300 M⁻¹ cm⁻¹; Activity [18]: 59300 M⁻¹ cm⁻¹; Stabilty [6]: Unstable; Stabilty [8]: Stable; Stabilty [9]: Unstable; fold change (FC) [10]: 6.8; Stabilty [11]: Unstable; Stabilty [13]: Stable; Activity [19]: 59300 M⁻¹ cm⁻¹; fold change (FC) [15]: 2.3 |
| COc1ccc2c(c1)CCc1c(-c3ccccc3)c3n(c1-2)[B-](F)(F)[N+]1=C(c2cccs2)C(I)=C(c2ccccc2)C1=N3 | 0.75 | 0.37 | > 50 | > 50 | 695 | 740 | 0.46 | 0.83 | 81500 | > 50 |  |
| COc1ccc2c(c1)CCc1c(-c3ccccc3)c3n(c1-2)[B-](F)(F)[N+]1=C(c2ccc(C)s2)C(I)=C(c2ccccc2)C1=N3 | 16.6 | 0.42 | > 50 | > 50 | 716 | 756 | 12.3 | 21.4 | 76900 | > 50 |  |
| Cc1ccc(C2=[N+]3C(=Nc4c(-c5ccccc5)c(I)c(-c5ccc(C)cc5)n4[B-]3(F)F)C(c3ccccc3)=C2I)cc1 | 5.3 | 0.28 | > 50 | > 50 | 662 | 688 | 13.4 | > 25 | 92000 | > 50 |  |
| COc1ccc(C2=[N+]3C(=Nc4c(-c5ccccc5)c5c(n4[B-]3(F)F)-c3ccc(OC)cc3CC5)C(c3ccccc3)=C2I)cc1 | 0.14 | 1.2 | > 50 | > 50 | 689 | 725 | 0.081 | 0.12 | 101300 | > 50 |  |
